As usually defined, the IC50 is the concentration that gives 50% inhibition. For orientation: IC90 means the point of the concentration-response curve where the effect stands at 90%. As a reminder, the inhibition is the percentage by which the read-out fell short of the control.

These results are taken from ChEMBL document CHEMBL1165967, “Synthesis and biological evaluation of pyrimidine analogs of antimycobacterial purines” (Bioorg Med Chem, 2010).

Series [1] concerns Mycobacterium tuberculosis. In words: Antimycobacterial activity against Mycobacterium tuberculosis H37Rv by twofold dilution method. In kind it is functional, organism-based. The gist of the method:
(§1)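 M. tuberculosis H37Rv (ATCC 27294) grown in BACTEC 12B medium, tested by Microplate Alamar Blue Assay across 10 twofold dilutions from 100 to 0.19 µg/mL. IC90 and IC50 taken from dose–response curve fitting.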

Series [2] concerns Vero. In words: Cytotoxicity against african green monkey Vero cells after 72 hrs by MTT assay. The conditions noted are these: Chlorocebus sabaeus. In kind it is cell-based. The gist of the method:
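VERO cell cytotoxicity screen: cells exposed to compound for 72 h, viability read by MTT (CellTiter 96 non-radioactive proliferation reagent); EC50 obtained by curve fitting of the dose–response.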
(In general: Formazan colour is commonly taken as a measure of viable cells.)

Series [3] can be described thus: Chemical stability in DMSO-d6/D2O solution assessed as cyclization after 25 days. In kind it is physicochemical. The conditions noted are these: for Stability: 600 h.
Series [4] is described as follows: Chemical stability in CD3OD solution assessed as cyclization after 25 days. The note with it: read-out: Activity. In kind it is physicochemical.
Series [5] can be described thus: Chemical stability in DMSO-d6 solution assessed as cyclization after 25 days. In kind it is physicochemical. The conditions noted are these: 600 h.
Series [6] in a line: Solubility in DMSO-d6/D2O solution. In kind it is physicochemical.
The nature of series [7]: Solubility in CD3OD solution. In kind it is physicochemical.
The subject of series [8] is Mycobacterium tuberculosis. The series can be described thus: Antimycobacterial activity against Mycobacterium tuberculosis H37Rv at 6.25 ug/mL by twofold dilution method. In kind it is functional.
Series [9] concerns Mycobacterium tuberculosis. The series can be described thus: Antimycobacterial activity against Mycobacterium tuberculosis. In kind it is functional, organism-based. In outline: as §1

In brackets after ≈: the same amount, converted by molar mass.

With `COc1ccc(CNc2ncnc(-c3ccco3)c2N(C)C)cc1`, in series [1], the IC50 was 17 µg/mL (≈ 52.4 µM) and the 90% effect concentration (IC90) was over 100 µg/mL.

Regarding `COc1ccc(CN(C)c2ncnc(-c3ccco3)c2N)cc1`, in [1], the midpoint of inhibition, the IC50, lay at 9.4 µg/mL (≈ 30.3 µM) and the IC90 was 17 µg/mL (≈ 54.8 µM).

Take `COc1ccc(CNc2nc(Cl)nc(-c3ccco3)c2NC=O)cc1`: the IC50 was under 0.2 µg/mL in [1] and over 40 µg/mL in series [2]. The molecule further yielded an IC90 in series [1] of 0.2 µg/mL (≈ 0.557 µM). Moreover, the Stability entry in series [3] and in series [5] was “Stable” in each case. Moreover, in series [4], the degraded at 600 h turned out to be 12%.

For the molecule `COc1ccc(CNc2nc(F)nc(-c3ccco3)c2NC=O)cc1`, the concentration for half-maximal inhibition (IC50) was under 0.2 µg/mL in series [1] and over 40 µg/mL in [2]. The molecule also returned a 90% effect concentration (IC90) in [1] of under 0.2 µg/mL. Moreover, the Stability result in series [3] and in [5] was “Stable” each time.

For `COc1ccc(COc2cc(-c3ccco3)ncn2)cc1`, in [1], the IC50 is over 100 µg/mL and the concentration for an effect of 90% (IC90) was over 100 µg/mL.

As for `COc1ccc(CN(C)c2ncnc(-c3ccco3)c2NC=O)cc1`, in series [1], the half-maximal inhibitory concentration (IC50) was over 100 µg/mL and the IC90 was over 100 µg/mL.

With `COc1ccc(CNc2ncnc(-c3ccco3)c2[N+](=O)[O-])cc1`, in series [1], the IC50 worked out at 13 µg/mL (≈ 39.8 µM) and it took 21 µg/mL (≈ 64.4 µM) to reach the 90% level (IC90).

In series [1], `CNc1c(NCc2ccc(OC)cc2)ncnc1-c1ccco1` gave a concentration for half-maximal inhibition (IC50) of 9 µg/mL (≈ 29 µM) and a 90% effect concentration (IC90) of 15 µg/mL (≈ 48.3 µM).

In [1], `COc1ccc(CN(C)c2cc(-c3ccco3)ncn2)cc1` gave an IC50 of 5.5 µg/mL (≈ 18.6 µM) and an IC90 of 7.1 µg/mL (≈ 24 µM). The solubility result in series [6] was “Insoluble”. For the same molecule, the solubility result in [7] is “Insoluble”.

In the case of `COc1ccc(Cn2cncc2-c2cc(-c3ccco3)ncn2)cc1`, in series [1], half-maximal inhibition (IC50) required 9.8 µg/mL (≈ 29.5 µM) and the IC90 was determined as 14 µg/mL (≈ 42.1 µM).

Consider `COc1ccc(COc2ncnc(-c3ccco3)c2NC=O)cc1`, for which, in series [1], the IC50 was over 100 µg/mL and the IC90 was over 100 µg/mL.

Turning to `COc1ccc(CNc2nc(N(C)C)nc(-c3ccco3)c2NC=O)cc1`, in series [1], 11 µg/mL (≈ 29.9 µM) corresponded to half-maximal inhibition (IC50) and the IC90 was determined as 26 µg/mL (≈ 70.8 µM). Further, in series [3], the Stability entry is “Stable”. For the same molecule, in series [4], the degraded at 600 h stood at 12%. The Stability result in series [5] is given as “Stable”.

In series [1], `COc1ccc(COc2cc(-c3ccco3)nc(Cl)n2)cc1` yielded an IC50 of over 100 µg/mL and a 90% effect concentration (IC90) of over 100 µg/mL.

Take `COc1ccc(CN(C)c2cc(-c3ccco3)nc(Cl)n2)cc1`: the IC50 in series [1] worked out at 1.4 µg/mL (≈ 4.25 µM); in series [2] it was 22 µg/mL (≈ 66.7 µM). The molecule further gave a concentration for an effect of 90% (IC90) in series [1] of 3 µg/mL (≈ 9.1 µM).

In series [1], `COc1ccc(Cn2cnc(-c3cncnc3-c3ccco3)c2)cc1` displayed an IC50 of 62 µg/mL (≈ 187 µM) and an IC90 of 82 µg/mL (≈ 247 µM).

Turning to `CCNc1c(NCc2ccc(OC)cc2)ncnc1-c1ccco1`, in series [1], it took 36 µg/mL (≈ 111 µM) to reach half-maximal inhibition (IC50) and the concentration for an effect of 90% (IC90) was 46 µg/mL (≈ 142 µM).

Molecule `COc1ccc(CNc2cc(-c3ccco3)ncn2)cc1` registered an inhibition at 6.25 µg/mL in [8] of 0%.

`COc1ccc(CN(C=O)c2c(-c3ccco3)nc[nH]c2=O)cc1`: in series [1], the midpoint of inhibition, the IC50, lay at 68 µg/mL (≈ 209 µM) and the IC90 was 92 µg/mL (≈ 283 µM).

In series [1], `COc1ccc(CNc2cc(-c3ccco3)nc(Cl)n2)cc1` gave an IC50 of over 100 µg/mL and an IC90 of over 100 µg/mL.

For `COc1ccc(COc2ncnc(-c3ccco3)c2[N+](=O)[O-])cc1`, in series [1], the half-maximal inhibitory concentration (IC50) is over 50 µg/mL and the IC90 was over 50 µg/mL.

In series [1], `COc1ccc(CN(C)c2ncnc(-c3ccco3)c2[N+](=O)[O-])cc1` returned an IC50 of 5.7 µg/mL (≈ 16.7 µM) and a concentration for an effect of 90% (IC90) of 13 µg/mL (≈ 38.2 µM).

In the case of `CCc1nc(NCc2ccc(OC)cc2)c(NC=O)c(-c2ccco2)n1`, in [1], the half-inhibitory concentration (IC50) amounted to 0.26 µg/mL (≈ 0.738 µM) and it took 0.53 µg/mL (≈ 1.5 µM) to reach the 90% level (IC90). This molecule came in with an IC50 in series [2] of over 40 µg/mL. The degraded at 600 h in series [4] was found to be 90%. The Stability result in [5] is “Stable”.

With `COc1ccc(CNc2ncnc(-c3ccco3)c2N)cc1`, in series [8], the inhibition at 6.25 µg/mL turned out to be 0%.

In series [9], `COc1ccc(Cn2cnc3c(-c4ccco4)nc(Cl)nc32)cc1` had an IC90 of 0.82 µg/mL (≈ 2.41 µM).

Consider `COc1ccc(Cn2cnc3c(-c4ccco4)ncnc32)cc1`, for which the concentration for half-maximal inhibition (IC50) in series [9] was under 0.2 µg/mL.

In the case of `COc1ccc(CNc2nc(C)nc(-c3ccco3)c2NC=O)cc1`, the half-inhibitory concentration (IC50) was under 0.2 µg/mL in series [1] and over 40 µg/mL in series [2]. Also, in series [1], it took 0.33 µg/mL (≈ 0.975 µM) to reach the 90% level (IC90). Moreover, the degraded at 600 h in series [3] (DMSO-d6/D2O solution, read-out: Activity) turned out to be 40%; in [4] it was 90%. Further, the Stability entry in series [5] is given as “Stable”.

Consider `COc1ccc(CNc2nc(OC)nc(-c3ccco3)c2NC=O)cc1`, for which the half-maximal inhibitory concentration (IC50) is 0.53 µg/mL (≈ 1.5 µM) in series [1] and over 40 µg/mL in series [2]. This molecule yielded an IC90 in series [1] of 1.5 µg/mL (≈ 4.23 µM). Moreover, the Stability entry in series [3] and in series [5] was “Stable” in each case. In series [4], the degraded at 600 h is 12%.

In series [1], `COc1ccc(CNc2nc([N+](=O)[O-])nc(-c3ccco3)c2NC=O)cc1` gave an IC50 of 0.59 µg/mL (≈ 1.6 µM) and an IC90 of 1.1 µg/mL (≈ 2.98 µM). In series [2], this molecule gave a half-inhibitory concentration (IC50) of over 40 µg/mL.

In the case of `COc1ccc(COc2ncnc(-c3ccco3)c2N)cc1`, in series [1], the IC50 is over 100 µg/mL and the IC90 was over 100 µg/mL.

In the case of `NCC[C@H](O)C(=O)N[C@@H]1C[C@H](N)[C@@H](O[C@H]2O[C@H](CN)[C@@H](O)[C@H](O)[C@H]2O)[C@H](O)[C@H]1O[C@H]1O[C@H](CO)[C@@H](O)[C@H](N)[C@H]1O.O=S(=O)(O)O`, in [1], the IC50 amounted to 0.07 µg/mL and the concentration for an effect of 90% (IC90) came to 0.13 µg/mL.

Take `COc1ccc(CNc2ncnc(-c3ccco3)c2NC=O)cc1`: the IC50 in [1] is 0.22 µg/mL (≈ 0.678 µM); in series [2] it was over 40 µg/mL. In series [1], it took 0.56 µg/mL (≈ 1.73 µM) to reach the 90% level (IC90). In addition, the degraded at 600 h in series [4] was determined as 90%. For the same molecule, the Stability entry in series [5] was “Stable”.
